Data set [1] has as its target T1, CREB-binding protein (Homo sapiens, UniProt Q92793). The data set can be described thus: Inhibition of Halo-tagged histone H3.3 binding to NanoLuc luciferase conjugated human CBP expressed in HEK293 cells after overnight incubation by BRET assay. Type of data set: cell-based. (In general: BRET reads energy transfer from a luciferase to a nearby fluorophore.)
Data set [2] has as its target T1, CREB-binding protein. The data set can be described thus: Inhibition of CBP in human MV-4-11 cells assessed as decrease in MYC expression incubated for 4 hrs measured by luminescence method. Type of data set: cell-based.
For data set [3], the target named is Bromodomain-containing protein 4 (Homo sapiens, UniProt O60885). The data set can be described thus: Displacement of biotinylated histone H3K14 peptide ligand from human recombinant His-tagged BRD4 bromodomain-1 measured after 10 mins by TR-FRET assay. In general terms: Time-resolved FRET reads energy transfer from a long-lived donor to a nearby acceptor.
Data set [4] relates to Mus musculus. Description: In vivo inhibition of CBP in human MOLM16 cells xenografted in C.B-17 SCID beige mouse assessed as MYC transcript levels at 3 mg/kg administered via oral gavage as bid for 21 days measured 16 hrs post last dose by real time-PCR method. Set-up: scale not given: the % may be the effect or the level left. Type of data set: functional.
For data set [5], the system named is Mus musculus. The data set can be described thus: In vivo inhibition of CBP in human MOLM16 cells xenografted in C.B-17 SCID beige mouse assessed as suppression of MYC transcript levels at 3 mg/kg administered via oral gavage as bid for 21 days measured 2 to 8 hrs post last dose by real time-PCR method. Type of data set: functional, organism-based. (Xenograft models place foreign cells or tissue in a host animal.)

The nature of data set [6]: Antitumor activity against human MOLM16 cells xenografted in C.B-17 SCID beige mouse assessed as tumor growth inhibition at 3 mg/kg administered via oral gavage as bid for 21 days relative to control. The note with it: read-out: TGI. Type of data set: functional. In a few lines:
(§1)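 Female C.B-17 SCID.bg mice received 5 million MOLM-16 cells s.c. in HBSS/Matrigel in the right flank. Dosing began at 130–300 mm3: oral gavage BID for 21 days in 0.5% methylcellulose, 0.2% Tween 80, n=10/group. Caliper volumes taken; %TGI computed from the area under the mixed-model spline-fitted curve per day versus vehicle.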

The target in the next data set is Cytochrome P450 1A2 (Homo sapiens, UniProt P05177). The data set can be described thus: Inhibition of CYP1A2 (unknown origin). Type of data set: ADME.
The next data set has as its system Plasma. The data set can be described thus: Drug uptake in plasma of C.B-17 SCID beige mouse xenografted with human MOLM16 cells at 3 to 30 mg/kg administered via oral gavage as bid for 21 days measured 2 to 24 hrs post last dose by LC-MS/MS method. The note with it: in vivo. Type of data set: ADME, organism-based.
The target of another data set is Cytochrome P450 2C19 (Homo sapiens, UniProt P33261). Description: Inhibition of CYP2C19 (unknown origin). Type of data set: ADME.
Data set [7] is described as follows: Antitumor activity against human MOLM16 cells xenografted in C.B-17 SCID beige mouse assessed as tumor growth inhibition at 10 mg/kg administered via oral gavage as bid for 21 days relative to control. Type of data set: functional. The note with it: read-out: TGI. In a few lines:
as §1

Another data set concerns the target Cytochrome P450 2C9 (Homo sapiens, UniProt P11712). Description: Inhibition of CYP2C9 (unknown origin). Type of data set: ADME.
The target of the next data set is Cytochrome P450 2D6 (Homo sapiens, UniProt P10635). Description: Inhibition of CYP2D6 (unknown origin). Type of data set: ADME.
The nature of data set [8]: Antitumor activity against human MOLM16 cells xenografted in C.B-17 SCID beige mouse assessed as tumor growth inhibition at 30 mg/kg administered via oral gavage as bid for 21 days relative to control. Type of data set: functional. The settings on record: read-out: TGI. In a few lines: as §1
A further data set concerns the target Cytochrome P450 3A4 (Homo sapiens, UniProt P08684). The data set can be described thus: Inhibition of CYP3A4 (unknown origin). Type of data set: ADME.
Data set [9] can be described thus: Drug uptake in tumor of C.B-17 SCID beige mouse xenografted with human MOLM16 cells at 3 to 30 mg/kg administered via oral gavage […] measured 2 to 24 hrs post last dose by LC-MS/MS method. The settings on record: in vivo. Type of data set: ADME, organism-based, Neoplasm. In a few lines:
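In MOLM-16 xenograft mice given single oral doses of 3–30 mg/kg, plasma and tumor were sampled from 2 to 24 h. Tumor was homogenized in 4 volumes of water. Both matrices were extracted with acetonitrile with labetalol as internal standard and measured by LC-MS/MS. Levels were corrected for plasma protein and tissue binding to give unbound concentrations.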

The subject of data set [10] is Mus musculus. The data set can be described thus: In vivo inhibition of CBP in human MOLM16 cells xenografted in C.B-17 SCID beige mouse assessed as suppression of MYC transcript levels at 30 mg/kg administered via oral gavage […] measured 2 hrs post last dose by real time-PCR method relative to control. Type of data set: functional. In a few lines:
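MOLM-16 subcutaneous xenografts in SCID beige mice received single oral doses of 3–30 mg/kg (n=3/group). Tumors were taken at time points from 2 to 24 h. MYC transcript was measured in tumor RNA by one-step TaqMan qRT-PCR with ACTB as housekeeping gene. Results are given relative to vehicle-treated animals by the comparative Ct method.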

The nature of data set [11]: Cytotoxicity against induced-Treg cells differentiated from human PBMC derived naive CD4-positive T cells assessed as effect on cell viability at 0.001 to 2 uM measured after 4 days by […] dye-based flow cytometry. The note with it: 96 h. The essentials: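 Naïve CD4+ T cells from healthy-donor PBMC were differentiated to iTregs with anti-CD3, anti-CD28, rIL-2 (10 ng/ml) and rTGFβ in RPMI-1640 with 10% FCS. Compound was tested from 2 µM in 2-fold dilutions, with DMSO as control. Cells were harvested on day 4 and viability was scored by flow cytometry with a fixable viability dye.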

The values that follow come from ChEMBL document CHEMBL4052814, “GNE-781, A Highly Advanced Potent and Selective Bromodomain Inhibitor of Cyclic Adenosine Monophosphate Response Element Binding Protein, Binding Protein (CBP)” (J Med Chem, 2017).

The structures appear in SMILES notation. pEC50, pIC50: −log10 of the molar value. Activity calls are given as the source filed them. No cut-off for these calls is given here.

T1 sequence (Q92793 whole entry): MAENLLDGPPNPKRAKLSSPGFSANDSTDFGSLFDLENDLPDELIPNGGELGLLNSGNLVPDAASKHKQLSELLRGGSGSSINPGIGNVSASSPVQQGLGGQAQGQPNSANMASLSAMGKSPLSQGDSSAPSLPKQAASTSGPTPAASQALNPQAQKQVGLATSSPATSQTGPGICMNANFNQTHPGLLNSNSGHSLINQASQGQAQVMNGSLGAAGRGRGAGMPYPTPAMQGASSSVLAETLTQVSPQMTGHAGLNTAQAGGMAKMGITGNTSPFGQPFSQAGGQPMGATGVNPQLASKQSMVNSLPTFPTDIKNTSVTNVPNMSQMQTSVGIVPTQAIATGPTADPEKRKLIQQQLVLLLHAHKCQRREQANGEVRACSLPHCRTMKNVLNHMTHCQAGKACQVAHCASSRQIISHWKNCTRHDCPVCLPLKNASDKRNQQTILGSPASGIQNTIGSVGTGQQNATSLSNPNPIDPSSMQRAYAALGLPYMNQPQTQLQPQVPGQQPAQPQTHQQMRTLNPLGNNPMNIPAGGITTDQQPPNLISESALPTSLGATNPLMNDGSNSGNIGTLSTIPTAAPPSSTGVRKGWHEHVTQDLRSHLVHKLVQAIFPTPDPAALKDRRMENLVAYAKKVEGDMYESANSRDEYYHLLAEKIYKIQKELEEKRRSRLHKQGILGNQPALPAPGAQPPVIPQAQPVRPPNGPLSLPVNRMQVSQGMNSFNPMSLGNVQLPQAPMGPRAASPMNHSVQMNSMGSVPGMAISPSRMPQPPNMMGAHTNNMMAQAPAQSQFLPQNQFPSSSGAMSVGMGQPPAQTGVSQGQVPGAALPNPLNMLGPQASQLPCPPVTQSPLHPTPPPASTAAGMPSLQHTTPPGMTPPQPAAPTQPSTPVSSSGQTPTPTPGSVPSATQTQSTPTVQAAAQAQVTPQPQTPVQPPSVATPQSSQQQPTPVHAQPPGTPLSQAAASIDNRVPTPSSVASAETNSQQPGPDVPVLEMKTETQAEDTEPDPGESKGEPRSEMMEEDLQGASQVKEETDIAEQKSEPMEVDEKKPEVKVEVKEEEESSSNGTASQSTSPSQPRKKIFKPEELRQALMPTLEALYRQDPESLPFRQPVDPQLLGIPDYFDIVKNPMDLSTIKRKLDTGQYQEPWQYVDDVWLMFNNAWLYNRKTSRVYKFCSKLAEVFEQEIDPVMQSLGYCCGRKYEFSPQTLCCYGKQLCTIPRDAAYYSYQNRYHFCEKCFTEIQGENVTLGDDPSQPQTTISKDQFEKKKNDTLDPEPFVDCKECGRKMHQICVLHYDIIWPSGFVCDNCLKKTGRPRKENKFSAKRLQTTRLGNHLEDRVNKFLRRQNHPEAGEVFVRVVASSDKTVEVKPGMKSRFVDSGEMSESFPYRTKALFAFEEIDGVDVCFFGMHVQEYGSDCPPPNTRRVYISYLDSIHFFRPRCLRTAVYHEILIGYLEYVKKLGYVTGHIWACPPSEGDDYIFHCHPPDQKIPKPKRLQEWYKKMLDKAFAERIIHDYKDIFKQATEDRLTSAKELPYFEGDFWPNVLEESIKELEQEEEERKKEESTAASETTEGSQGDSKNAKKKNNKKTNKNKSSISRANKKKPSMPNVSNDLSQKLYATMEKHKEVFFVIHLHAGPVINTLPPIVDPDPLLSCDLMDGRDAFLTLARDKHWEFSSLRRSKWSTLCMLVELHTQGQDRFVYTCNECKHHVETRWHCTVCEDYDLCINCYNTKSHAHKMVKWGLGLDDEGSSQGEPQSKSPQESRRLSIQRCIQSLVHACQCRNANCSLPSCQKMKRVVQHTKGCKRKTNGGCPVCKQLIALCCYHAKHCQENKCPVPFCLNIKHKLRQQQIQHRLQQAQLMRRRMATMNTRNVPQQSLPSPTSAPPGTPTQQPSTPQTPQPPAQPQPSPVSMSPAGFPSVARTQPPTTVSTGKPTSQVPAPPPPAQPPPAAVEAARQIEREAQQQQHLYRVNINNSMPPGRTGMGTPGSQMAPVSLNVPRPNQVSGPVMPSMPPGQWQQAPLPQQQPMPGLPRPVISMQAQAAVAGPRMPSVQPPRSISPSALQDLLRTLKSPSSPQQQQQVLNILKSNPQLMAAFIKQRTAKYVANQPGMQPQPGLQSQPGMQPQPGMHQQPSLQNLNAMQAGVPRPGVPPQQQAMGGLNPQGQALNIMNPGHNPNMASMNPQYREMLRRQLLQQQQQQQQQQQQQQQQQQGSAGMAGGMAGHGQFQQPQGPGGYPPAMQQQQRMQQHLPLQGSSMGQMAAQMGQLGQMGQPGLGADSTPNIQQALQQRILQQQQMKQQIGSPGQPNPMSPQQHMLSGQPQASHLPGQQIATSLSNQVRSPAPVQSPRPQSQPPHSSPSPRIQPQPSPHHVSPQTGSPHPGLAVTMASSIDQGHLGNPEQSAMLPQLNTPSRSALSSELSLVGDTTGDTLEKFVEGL
Cytochrome P450 2D6, sequence (P10635 whole entry): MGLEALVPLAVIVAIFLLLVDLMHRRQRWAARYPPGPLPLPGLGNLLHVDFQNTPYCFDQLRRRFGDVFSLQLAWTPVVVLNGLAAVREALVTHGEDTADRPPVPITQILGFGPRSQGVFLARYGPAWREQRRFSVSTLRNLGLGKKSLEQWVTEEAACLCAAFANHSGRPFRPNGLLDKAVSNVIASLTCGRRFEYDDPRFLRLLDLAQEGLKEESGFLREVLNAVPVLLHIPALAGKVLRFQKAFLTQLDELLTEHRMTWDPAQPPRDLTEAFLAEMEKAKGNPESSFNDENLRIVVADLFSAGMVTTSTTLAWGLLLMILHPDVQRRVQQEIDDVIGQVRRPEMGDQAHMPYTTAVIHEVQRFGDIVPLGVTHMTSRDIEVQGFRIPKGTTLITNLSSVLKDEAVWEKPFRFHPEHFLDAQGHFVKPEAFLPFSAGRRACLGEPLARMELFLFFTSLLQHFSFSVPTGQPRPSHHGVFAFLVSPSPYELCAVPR
Cytochrome P450 3A4, sequence (P08684 whole entry): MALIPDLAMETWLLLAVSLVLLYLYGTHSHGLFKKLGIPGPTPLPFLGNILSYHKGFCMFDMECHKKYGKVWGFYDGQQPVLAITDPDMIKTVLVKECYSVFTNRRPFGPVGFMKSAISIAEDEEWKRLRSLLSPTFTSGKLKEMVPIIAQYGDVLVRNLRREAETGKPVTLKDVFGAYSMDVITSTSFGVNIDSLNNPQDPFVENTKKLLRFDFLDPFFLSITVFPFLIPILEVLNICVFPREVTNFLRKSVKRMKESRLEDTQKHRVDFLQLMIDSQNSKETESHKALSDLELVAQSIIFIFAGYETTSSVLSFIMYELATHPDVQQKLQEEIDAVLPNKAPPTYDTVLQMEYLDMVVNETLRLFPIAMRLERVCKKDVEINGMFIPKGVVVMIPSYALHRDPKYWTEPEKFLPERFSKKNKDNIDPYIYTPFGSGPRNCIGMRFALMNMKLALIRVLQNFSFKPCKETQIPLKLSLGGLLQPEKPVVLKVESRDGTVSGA
Cytochrome P450 1A2, sequence (P05177 whole entry): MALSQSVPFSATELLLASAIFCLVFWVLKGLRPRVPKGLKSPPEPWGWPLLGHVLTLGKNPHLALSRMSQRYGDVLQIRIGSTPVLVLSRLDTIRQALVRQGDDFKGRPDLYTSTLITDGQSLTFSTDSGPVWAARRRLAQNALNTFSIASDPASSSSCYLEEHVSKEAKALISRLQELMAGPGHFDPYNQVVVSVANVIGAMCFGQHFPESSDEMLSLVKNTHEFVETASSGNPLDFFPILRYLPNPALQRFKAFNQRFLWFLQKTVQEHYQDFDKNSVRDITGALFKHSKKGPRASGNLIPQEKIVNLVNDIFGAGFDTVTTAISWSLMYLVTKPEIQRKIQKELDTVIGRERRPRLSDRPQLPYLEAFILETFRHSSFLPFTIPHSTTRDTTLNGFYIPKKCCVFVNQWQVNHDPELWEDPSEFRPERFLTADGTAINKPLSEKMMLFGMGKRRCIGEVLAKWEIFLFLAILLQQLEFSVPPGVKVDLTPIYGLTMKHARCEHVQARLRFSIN
Cytochrome P450 2C19, sequence (P33261 whole entry): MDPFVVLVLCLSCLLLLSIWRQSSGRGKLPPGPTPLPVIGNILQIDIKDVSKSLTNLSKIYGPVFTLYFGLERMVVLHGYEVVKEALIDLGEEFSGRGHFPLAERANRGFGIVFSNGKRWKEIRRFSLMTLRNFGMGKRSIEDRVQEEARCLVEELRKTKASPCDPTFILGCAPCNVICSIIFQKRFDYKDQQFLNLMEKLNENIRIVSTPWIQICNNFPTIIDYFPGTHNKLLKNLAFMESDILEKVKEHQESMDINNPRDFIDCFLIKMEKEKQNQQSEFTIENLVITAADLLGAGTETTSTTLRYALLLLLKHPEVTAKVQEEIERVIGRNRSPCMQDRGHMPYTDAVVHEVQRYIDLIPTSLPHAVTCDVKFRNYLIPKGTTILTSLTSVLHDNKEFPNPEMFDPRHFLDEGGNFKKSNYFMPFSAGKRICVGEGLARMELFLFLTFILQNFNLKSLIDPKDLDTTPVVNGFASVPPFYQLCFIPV
Cytochrome P450 2C9, sequence (P11712 whole entry): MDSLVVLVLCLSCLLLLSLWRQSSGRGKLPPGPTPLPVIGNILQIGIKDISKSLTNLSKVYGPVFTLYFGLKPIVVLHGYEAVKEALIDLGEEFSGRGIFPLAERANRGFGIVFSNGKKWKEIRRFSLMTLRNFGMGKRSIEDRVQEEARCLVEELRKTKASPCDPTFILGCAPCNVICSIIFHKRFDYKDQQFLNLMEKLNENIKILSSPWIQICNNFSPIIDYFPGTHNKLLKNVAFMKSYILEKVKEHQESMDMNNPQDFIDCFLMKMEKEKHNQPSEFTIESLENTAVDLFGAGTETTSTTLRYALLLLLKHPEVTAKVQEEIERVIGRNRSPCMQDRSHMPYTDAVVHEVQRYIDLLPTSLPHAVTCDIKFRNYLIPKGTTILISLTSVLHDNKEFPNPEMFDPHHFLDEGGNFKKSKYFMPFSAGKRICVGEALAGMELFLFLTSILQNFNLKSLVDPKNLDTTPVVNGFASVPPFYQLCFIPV

Broadly, the pIC50 is the IC50 on a negative log10 scale, so that one unit is a factor of ten. What is called pEC50 is the EC50 on a negative log10 scale, so that one unit is a factor of ten. For the compound `CC(=O)N1CCc2c(c(N3CCCc4cc(-c5cnn(C)c5)c(C(F)F)cc43)nn2C2CCOCC2)C1`, the pIC50 on CREB-binding protein [1] was 7.92; in data set [3], 5.38. For the same compound, the pEC50 on CREB-binding protein [2] was 7.85.
With `CNC(=O)N1CCc2c(c(N3CCCc4cc(-c5cnn(C)c5)c(C(F)F)cc43)nn2C2CCOCC2)C1`, the Activity with Mus musculus [4] is given as 150%; in [11], “Non-Toxic”. For the same compound, in the data set on Mus musculus [5], the inhibition entry is “Active”. In addition, in data set [6], the inhibition in vivo at 3 mg/kg is 73%. Moreover, the pIC50 at Cytochrome P450 1A2, against Cytochrome P450 2C19, on Cytochrome P450 2C9, at Cytochrome P450 2D6 and at Cytochrome P450 3A4 was under 5.00 in each case. The Drug uptake entry (in the data set with Plasma; in data set [9]) was “Active” throughout. Besides, in data set [7], the inhibition in vivo at 10 mg/kg was 71%. Also, in data set [8], the inhibition in vivo at 30 mg/kg amounted to 89%. In addition, in the data set on Mus musculus [10], the Imax is given as 88%.
